Results as given in ChEMBL document CHEMBL1909547, “Discovery of spiropiperidine-based potent and selective Orexin-2 receptor antagonists” (Bioorg Med Chem Lett, 2011).
pIC50: −log10 of the molar value. ≈ marks a conversion by molar mass, not a printed value.

Legend:
Orexin receptor type 2 = target: T1, Orexin receptor type 2 (Homo sapiens, UniProt O43614); assay: Antagonist activity at OX2R expressed in dihydrofolate reductase deficient CHO cells assessed as inhibition of orexin A-induced intracellular calcium mobilization by FLIPR assay; assay type: functional, cell-based
T1 sequence (O43614 whole entry): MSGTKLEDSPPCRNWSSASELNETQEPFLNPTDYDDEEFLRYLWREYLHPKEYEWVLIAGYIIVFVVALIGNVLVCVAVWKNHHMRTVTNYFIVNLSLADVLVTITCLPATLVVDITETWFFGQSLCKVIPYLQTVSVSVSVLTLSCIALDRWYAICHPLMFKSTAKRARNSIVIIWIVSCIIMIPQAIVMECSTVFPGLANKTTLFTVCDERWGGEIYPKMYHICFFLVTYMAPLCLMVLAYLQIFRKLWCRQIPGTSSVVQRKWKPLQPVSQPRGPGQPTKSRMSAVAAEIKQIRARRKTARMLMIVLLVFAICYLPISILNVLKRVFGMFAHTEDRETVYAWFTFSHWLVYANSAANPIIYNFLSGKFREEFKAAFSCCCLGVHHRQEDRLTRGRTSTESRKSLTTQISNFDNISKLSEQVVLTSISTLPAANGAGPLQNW

[1] = target: T2, Orexin/Hypocretin receptor type 1 (Homo sapiens, UniProt O43613); assay: Antagonist activity at OX1R expressed in dihydrofolate reductase deficient CHO cells assessed as inhibition of orexin A-induced intracellular calcium mobilization by FLIPR assay; assay type: functional, cell-based
T2 sequence (O43613 whole entry): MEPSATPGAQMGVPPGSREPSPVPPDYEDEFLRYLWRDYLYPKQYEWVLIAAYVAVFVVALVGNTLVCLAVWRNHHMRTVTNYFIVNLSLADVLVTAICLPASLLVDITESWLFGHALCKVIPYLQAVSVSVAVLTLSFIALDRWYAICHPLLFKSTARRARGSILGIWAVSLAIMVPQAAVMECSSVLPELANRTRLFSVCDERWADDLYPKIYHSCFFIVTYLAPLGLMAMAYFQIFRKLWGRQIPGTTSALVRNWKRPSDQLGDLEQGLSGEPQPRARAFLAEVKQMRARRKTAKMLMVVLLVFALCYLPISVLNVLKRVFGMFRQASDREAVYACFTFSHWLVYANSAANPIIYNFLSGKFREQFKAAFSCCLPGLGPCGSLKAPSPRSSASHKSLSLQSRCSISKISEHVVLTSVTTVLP

[2] = Selectivity ratio of IC50 for OX1R to IC50 for OX2R
[3] = Solubility of the compound in stomach simulated fluid JP1; assay type: physicochemical
How it was run: (§1)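 Solubility was measured in the Japanese Pharmacopoeia dissolution fluids. JP1 is the first fluid, an acidic stomach-simulating solution. JP2 is the second fluid, a buffer that mimics intestinal pH.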

[4] = Solubility of the compound in intestine simulated fluid JP2; assay type: physicochemical; how it was run: as §1
[5] = Lipophilicity, log D of the compound; assay type: physicochemical; settings: octanol/water

Structure (SMILES) | pIC50 (Orexin receptor type 2) | pIC50 [1] | Ratio IC50 [2] | solubility [3] | solubility [4] | logD [5]
O=S(=O)(c1ccccc1)N1CCOC12CCN(c1cnc3ccccc3n1)CC2 | 6.64 | 5.80 | 7 |  |  | 
O=C(Nc1ccccc1)N1CCC2(CC1)OCCN2S(=O)(=O)c1ccccc1 | 6.15 | 5.20 | 8.9 | < 70 µg/mL | 1700 µg/mL (≈ 4.23 mM) | 1.82
COc1ccc(S(=O)(=O)N2CCOC23CCN(C(=O)Nc2ccccc2)CC3F)cc1OC (stereo not given) | 8.48 | 5.82 | 450 | 5900 µg/mL (≈ 12.3 mM) | 4500 µg/mL (≈ 9.38 mM) | 1.35
O=C(Nc1ccccc1)N1CCC2(OCCN2S(=O)(=O)c2ccccc2)C(F)(F)C1 (racemic) | 6.00 | < 5.00 | > 10 | 21000 µg/mL (≈ 48 mM) | 18000 µg/mL (≈ 41.1 mM) | 1.93
COc1ccc(S(=O)(=O)N2CCOC23CCN(C(=O)Nc2ccccc2)CC3F)cc1 (racemic) | 7.06 | 5.80 | 18 | 490 µg/mL (≈ 1.09 mM) | 580 µg/mL (≈ 1.29 mM) | 1.63

Further lines, results first:

pIC50 (Orexin receptor type 2) | pIC50 [1] | Ratio IC50 [2] | solubility [3] | solubility [4] | logD [5] | Structure (SMILES)
6.77 | 6.55 | 1.6 | 45000 µg/mL | 34000 µg/mL | 2.04 | O=C(Nc1ccccc1)N1CCC2(OCCN2S(=O)(=O)c2ccccc2)[C@H](F)C1 (mixture of isomers)
6.66 | 5.60 | 11 | 8500 µg/mL | 12000 µg/mL | 1.5 | O=C(Nc1ccccc1)N1CCC2(OCCN2S(=O)(=O)c2ccccc2)[C@@H](F)C1 (mixture of isomers)
6.89 | 5.64 | 18 | 2100 µg/mL (≈ 4.67 mM) | 2400 µg/mL (≈ 5.34 mM) | 1.75 | COc1cccc(S(=O)(=O)N2CCOC23CCN(C(=O)Nc2ccccc2)CC3F)c1 (racemic)
